Reference: the M2OR odorant receptor database

What was measured:
Settings in all cases: stereoisomer not certain
[1] = target: T1, UniProt Q8VGC6
T1 sequence (whole entry): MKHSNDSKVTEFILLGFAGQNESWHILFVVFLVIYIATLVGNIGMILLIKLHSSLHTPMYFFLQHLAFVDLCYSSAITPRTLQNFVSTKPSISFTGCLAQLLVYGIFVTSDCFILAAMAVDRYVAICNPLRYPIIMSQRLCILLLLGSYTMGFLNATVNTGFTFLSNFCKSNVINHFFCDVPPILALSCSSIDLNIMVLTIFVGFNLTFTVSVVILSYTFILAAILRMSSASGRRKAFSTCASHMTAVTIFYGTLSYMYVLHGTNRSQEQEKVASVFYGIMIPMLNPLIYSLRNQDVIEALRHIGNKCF
How it was run: (§1)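 Transient luciferase assays in mammalian cell lines were common, though methods varied by source. The values come from published papers and their supplementary material, with extra details from the original authors when needed. Responsive refers to a measured signal the original authors judged statistically different from baseline, and non-responsive (inactive) to the remainder.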

[2] = target: T2, UniProt Q8VGD7
T2 sequence (whole entry): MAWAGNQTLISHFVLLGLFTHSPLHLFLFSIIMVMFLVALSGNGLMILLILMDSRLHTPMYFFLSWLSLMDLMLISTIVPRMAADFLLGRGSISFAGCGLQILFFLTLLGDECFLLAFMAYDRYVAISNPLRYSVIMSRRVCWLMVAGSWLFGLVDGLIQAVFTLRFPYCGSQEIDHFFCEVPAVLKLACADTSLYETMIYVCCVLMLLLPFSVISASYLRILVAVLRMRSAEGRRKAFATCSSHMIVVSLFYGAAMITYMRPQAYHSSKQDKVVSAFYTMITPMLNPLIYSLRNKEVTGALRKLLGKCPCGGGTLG
How it was run: as §1

[3] = target: T3, UniProt Q8VGH1
T3 sequence (whole entry): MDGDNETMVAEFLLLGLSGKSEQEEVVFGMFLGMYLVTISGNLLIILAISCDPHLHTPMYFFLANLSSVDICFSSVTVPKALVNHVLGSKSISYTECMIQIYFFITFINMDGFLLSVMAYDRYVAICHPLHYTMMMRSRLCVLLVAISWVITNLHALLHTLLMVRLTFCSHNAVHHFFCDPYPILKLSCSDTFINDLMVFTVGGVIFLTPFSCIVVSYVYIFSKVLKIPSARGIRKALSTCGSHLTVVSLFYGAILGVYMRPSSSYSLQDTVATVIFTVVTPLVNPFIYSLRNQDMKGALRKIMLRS
How it was run: as §1

[4] = target: T4, UniProt Q8VGJ1
T4 sequence (whole entry): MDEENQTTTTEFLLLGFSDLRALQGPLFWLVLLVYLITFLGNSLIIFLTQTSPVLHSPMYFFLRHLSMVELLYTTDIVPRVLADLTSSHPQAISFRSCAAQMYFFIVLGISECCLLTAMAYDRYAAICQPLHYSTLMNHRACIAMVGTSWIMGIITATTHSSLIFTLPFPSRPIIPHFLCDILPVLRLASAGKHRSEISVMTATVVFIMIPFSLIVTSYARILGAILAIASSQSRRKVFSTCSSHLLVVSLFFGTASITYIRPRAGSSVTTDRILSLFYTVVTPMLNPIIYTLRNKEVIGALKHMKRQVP
How it was run: as §1

[5] = target: T5, UniProt Q8VGJ3
T5 sequence (whole entry): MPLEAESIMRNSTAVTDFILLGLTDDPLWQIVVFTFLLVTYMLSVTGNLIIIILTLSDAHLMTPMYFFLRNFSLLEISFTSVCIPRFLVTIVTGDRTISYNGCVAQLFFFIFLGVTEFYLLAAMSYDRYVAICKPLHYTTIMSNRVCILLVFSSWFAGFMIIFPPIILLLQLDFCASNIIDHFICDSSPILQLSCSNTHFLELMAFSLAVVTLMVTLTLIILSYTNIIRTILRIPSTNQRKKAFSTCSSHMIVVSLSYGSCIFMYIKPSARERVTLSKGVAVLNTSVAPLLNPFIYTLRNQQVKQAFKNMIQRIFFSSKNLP
How it was run: as §1

[6] = target: T6, UniProt Q8VGJ5
T6 sequence (whole entry): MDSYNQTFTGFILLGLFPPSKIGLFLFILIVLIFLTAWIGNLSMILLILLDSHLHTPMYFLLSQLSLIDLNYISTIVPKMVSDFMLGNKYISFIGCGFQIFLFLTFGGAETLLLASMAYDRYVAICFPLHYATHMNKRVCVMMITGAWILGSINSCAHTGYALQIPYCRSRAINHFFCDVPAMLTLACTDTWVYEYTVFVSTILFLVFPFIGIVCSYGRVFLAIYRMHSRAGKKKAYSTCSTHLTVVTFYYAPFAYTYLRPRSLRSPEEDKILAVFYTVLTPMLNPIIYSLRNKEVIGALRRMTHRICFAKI
How it was run: as §1

[7] = target: T7, UniProt Q8VGL0
T7 sequence (whole entry): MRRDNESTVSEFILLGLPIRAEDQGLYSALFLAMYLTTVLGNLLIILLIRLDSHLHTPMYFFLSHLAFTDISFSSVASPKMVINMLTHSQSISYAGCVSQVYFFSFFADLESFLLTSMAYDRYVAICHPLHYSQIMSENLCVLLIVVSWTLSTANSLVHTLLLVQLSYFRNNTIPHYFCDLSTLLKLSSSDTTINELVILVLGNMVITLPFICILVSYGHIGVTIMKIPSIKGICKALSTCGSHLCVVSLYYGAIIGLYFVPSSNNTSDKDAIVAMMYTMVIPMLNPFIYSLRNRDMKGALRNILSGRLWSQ
How it was run: as §1

[8] = target: T8, UniProt Q8VGL7
T8 sequence (whole entry): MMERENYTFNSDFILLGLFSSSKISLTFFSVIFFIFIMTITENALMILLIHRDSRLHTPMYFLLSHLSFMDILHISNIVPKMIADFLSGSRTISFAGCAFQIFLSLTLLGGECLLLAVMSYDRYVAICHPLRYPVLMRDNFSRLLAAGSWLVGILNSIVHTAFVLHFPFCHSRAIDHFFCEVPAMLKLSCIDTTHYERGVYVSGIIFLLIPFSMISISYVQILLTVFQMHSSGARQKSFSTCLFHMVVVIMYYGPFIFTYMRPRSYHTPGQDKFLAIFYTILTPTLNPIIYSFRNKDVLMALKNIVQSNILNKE
How it was run: as §1

[9] = target: T9, UniProt Q8VGM2
T9 sequence (whole entry): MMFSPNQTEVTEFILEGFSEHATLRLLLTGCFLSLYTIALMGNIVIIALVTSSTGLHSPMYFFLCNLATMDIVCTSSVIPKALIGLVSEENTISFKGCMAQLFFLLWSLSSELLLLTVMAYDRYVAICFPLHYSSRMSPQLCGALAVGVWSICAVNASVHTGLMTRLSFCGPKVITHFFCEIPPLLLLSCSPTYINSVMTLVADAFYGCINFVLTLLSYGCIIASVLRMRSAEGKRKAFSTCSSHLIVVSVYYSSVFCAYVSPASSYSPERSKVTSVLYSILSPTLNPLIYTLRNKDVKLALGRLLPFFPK
How it was run: as §1

[10] = target: T10, UniProt Q8VGP6
T10 sequence (whole entry): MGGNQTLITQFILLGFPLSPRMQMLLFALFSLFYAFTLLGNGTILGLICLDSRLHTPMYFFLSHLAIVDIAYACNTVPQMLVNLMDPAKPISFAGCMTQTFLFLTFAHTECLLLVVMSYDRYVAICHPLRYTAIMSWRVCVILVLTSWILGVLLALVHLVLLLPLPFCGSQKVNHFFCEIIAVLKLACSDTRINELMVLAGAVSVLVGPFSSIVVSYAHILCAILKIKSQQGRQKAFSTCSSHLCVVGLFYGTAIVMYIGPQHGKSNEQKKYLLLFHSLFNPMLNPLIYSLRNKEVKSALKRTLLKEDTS
How it was run: as §1

[11] = target: T11, UniProt Q8VGQ3
T11 sequence (whole entry): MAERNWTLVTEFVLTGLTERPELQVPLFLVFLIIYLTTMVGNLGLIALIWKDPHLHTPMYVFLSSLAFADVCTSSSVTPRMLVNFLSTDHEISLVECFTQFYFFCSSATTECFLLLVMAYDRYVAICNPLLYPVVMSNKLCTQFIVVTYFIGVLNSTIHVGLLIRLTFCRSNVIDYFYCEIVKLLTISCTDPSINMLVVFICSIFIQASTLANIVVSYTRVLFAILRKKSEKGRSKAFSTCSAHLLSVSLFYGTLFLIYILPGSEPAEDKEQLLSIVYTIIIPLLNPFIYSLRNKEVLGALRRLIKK
How it was run: as §1

[12] = target: T12, UniProt Q8VGT4
T12 sequence (whole entry): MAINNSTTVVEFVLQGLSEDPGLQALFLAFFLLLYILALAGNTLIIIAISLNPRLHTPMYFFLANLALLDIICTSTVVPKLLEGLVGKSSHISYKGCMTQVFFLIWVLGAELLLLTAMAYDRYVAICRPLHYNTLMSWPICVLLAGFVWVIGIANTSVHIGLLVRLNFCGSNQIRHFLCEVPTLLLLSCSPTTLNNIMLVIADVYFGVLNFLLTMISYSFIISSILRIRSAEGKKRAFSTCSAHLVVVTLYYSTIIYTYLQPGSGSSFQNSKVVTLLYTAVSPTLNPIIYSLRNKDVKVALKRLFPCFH
How it was run: as §1

[13] = target: T13, UniProt Q8VGU3
T13 sequence (whole entry): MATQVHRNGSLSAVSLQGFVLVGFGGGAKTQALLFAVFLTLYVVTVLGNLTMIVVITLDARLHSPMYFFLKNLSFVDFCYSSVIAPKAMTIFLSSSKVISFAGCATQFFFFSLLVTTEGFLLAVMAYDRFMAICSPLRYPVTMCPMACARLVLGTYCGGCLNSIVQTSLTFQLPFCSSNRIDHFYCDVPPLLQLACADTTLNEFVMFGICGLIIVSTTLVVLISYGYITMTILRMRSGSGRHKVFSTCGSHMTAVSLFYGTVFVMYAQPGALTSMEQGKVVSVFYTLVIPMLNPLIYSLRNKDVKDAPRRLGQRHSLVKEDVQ
How it was run: as §1

[14] = target: T14, UniProt Q8VGV1
T14 sequence (whole entry): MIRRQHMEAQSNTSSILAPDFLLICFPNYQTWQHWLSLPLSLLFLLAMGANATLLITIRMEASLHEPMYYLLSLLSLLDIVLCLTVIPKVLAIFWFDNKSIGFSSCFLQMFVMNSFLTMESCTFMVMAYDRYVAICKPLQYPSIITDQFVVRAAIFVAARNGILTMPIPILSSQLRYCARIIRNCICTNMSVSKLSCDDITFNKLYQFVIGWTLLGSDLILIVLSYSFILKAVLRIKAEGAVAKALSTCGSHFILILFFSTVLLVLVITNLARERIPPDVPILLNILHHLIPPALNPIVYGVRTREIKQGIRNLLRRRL
How it was run: as §1

[15] = target: T15, UniProt Q8VGV7
T15 sequence (whole entry): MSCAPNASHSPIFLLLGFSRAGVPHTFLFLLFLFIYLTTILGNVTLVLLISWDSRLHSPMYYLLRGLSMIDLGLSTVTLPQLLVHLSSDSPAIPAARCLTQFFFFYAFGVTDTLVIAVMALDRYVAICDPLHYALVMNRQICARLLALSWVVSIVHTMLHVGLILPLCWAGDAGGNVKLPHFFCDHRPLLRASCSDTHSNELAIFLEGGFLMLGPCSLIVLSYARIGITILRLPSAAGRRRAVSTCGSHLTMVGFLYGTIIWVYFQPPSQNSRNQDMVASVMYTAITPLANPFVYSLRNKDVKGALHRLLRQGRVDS
How it was run: as §1

[16] = target: T16, UniProt Q8VGX3
T16 sequence (whole entry): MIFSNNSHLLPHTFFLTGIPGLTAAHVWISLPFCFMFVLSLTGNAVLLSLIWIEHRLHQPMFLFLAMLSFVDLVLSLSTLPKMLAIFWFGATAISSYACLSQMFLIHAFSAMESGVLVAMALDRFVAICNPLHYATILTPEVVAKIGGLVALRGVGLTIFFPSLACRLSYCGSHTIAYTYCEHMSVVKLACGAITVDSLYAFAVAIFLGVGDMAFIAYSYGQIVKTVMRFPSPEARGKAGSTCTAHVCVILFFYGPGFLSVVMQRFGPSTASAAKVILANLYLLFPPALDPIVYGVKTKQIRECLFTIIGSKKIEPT
How it was run: as §1

[17] = target: T17, UniProt Q8VGX5
T17 sequence (whole entry): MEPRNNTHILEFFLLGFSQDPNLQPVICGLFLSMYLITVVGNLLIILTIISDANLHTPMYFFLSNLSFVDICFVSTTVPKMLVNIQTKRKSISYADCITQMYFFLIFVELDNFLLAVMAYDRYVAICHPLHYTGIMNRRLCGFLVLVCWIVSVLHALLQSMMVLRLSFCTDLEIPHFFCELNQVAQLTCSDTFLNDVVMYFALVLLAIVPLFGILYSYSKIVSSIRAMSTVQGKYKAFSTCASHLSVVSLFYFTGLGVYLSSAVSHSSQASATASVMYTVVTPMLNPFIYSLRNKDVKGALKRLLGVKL
How it was run: as §1

Measured: odorant receptor agonist call;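 also: active if original authors judged signal statistically different from baseline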

CCCC(=O)C(C)=O
inactive: [1] | [2] | [3] | [4] | [5] | [6] | [7] | [8] | [9] | [10] | [11] | [12] | [13] | [14] | [15] | [16] | [17]

CCCCOC(=O)C(C)OC(=O)CCC (stereo not given)
inactive: [1] | [2] | [3] | [4] | [6] | [7] | [8] | [9] | [10] | [11] | [12] | [14] | [17]
